AF4-AF9 inh = blocks AF4 peptide binding to human AF9 | P42568 | AlphaScreen, biotin-AF4 peptide binding to FLAG-AF9 | inhibition, % at 10 µM | hit rate 0.47% among 350,000 | AID 651704;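 active = every replicate reaching a set inhibition limit, whatever the replicate mean, cut at about 25% in these data; inconclusive = mean inhibition reaches that limit but some replicates miss it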;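 also: 0% = plate neutral control median and 100% = total signal loss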
RAD54 branch = RAD54 (human) branch migration inhibition; Q92698; RAD54 Holliday junction branch migration, FAM/BHQ fluorescence; hit rate 0.14% among 360,000; inhibition, % at 10.4 µM;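 active = mean normalized replicate activity at least 40 and at least half of replicates scoring 40 or more; inconclusive = only one of the two criteria met; inactive = mean below 40 and under half of replicates reaching 40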;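 also: 0% = median of neutral control wells and 100% = median of positive control wells; inhibitors cause a drop in the FAM fluorescence signal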
Target sequence (Q92698 whole entry, looked up): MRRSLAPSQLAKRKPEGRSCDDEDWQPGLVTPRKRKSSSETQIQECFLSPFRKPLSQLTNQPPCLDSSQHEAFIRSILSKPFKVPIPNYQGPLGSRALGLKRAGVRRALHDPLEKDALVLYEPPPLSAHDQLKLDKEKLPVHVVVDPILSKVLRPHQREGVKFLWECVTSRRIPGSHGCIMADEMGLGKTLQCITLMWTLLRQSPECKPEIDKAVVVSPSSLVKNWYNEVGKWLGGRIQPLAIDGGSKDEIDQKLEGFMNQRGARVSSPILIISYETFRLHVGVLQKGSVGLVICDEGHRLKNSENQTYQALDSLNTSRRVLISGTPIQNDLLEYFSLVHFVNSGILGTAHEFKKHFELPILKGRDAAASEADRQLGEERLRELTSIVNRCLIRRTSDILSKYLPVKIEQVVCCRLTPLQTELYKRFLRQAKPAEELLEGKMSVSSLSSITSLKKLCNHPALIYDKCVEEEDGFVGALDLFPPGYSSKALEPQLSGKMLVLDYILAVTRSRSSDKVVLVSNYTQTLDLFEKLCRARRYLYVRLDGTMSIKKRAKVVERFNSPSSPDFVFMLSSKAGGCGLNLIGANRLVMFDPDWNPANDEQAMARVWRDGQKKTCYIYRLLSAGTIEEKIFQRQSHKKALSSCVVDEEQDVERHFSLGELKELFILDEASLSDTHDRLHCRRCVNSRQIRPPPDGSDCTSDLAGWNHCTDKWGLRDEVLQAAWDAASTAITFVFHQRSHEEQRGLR
CASP6 VEID inh = inhibitors of human caspase-6. purified caspase-6, Z-VEID-R110 cleavage fluorescence. P55212. AID 686996. hit rate 0.53% among 350,000. inhibition, % at 12.5 µM;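 active = mean inhibition across replicates at least about 35%, with every replicate also reaching that limit, limit read from the data; inconclusive = only one of the two criteria met; inactive = neither criterion met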;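 also: 0% = median of neutral control wells and 100% = no fluorescence left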
S100A4 MyoIIA = blocks human S100A4 binding to myosin IIA peptide | P26447 | S100A4/TAMRA-MyoIIA peptide fluorescence polarization | inhibition, % at 10.7 µM | hit rate 0.14% among 360,000 | AID 652163;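 active = mean inhibition of at least 70% across replicates, with every replicate also reaching that level; inconclusive = mean inhibition reaches 70% but some replicates fall short; inactive = mean inhibition below 70%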
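Test system: S100A4 monomer protein. Medium: HEPES buffer with Ca2+, pH 7.2. Reagent: fluorescent myosin IIA peptide, 5 nM. Compound dosing: single-point compound testing. Timing: 5 min between mix addition and reading. Benchmarks: DMSO neutral and TFP positive wells.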
RAD52 anneal inh = RAD52 (human) annealing inhibition; P43351; hit rate 0.46% among 360,000; recombinant RAD52 DNA annealing, FRET fluorescence; inhibition, % at 18.7 µM; AID 651710;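 active = every replicate showing at least 50% inhibition; inconclusive = mean inhibition at least 50% but not in every replicate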
XiGFP reactiv = activators of X-chromosome reactivation in mouse fibroblasts; AID 743238; XiGFP mouse fibroblasts, % GFP-positive cells imaging, 3 d; cells co-treated with 5-aza-dC sensitizer; scaled so ellipticine positive control = 100%; activation, % at 7.58 µM; hit rate 0.055% among 360,000;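 active = mean normalized replicate activation at least 10% and every replicate at or above 10%; inconclusive = only one of the two criteria met; inactive = mean below 10% and not all replicates reach 10%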;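 also: 0% = median of on-plate neutral control wells and 100% = ellipticine 6 µM median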
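System: XiGFP fibroblasts, SV40-immortalized. Medium: DMEM plus 5-aza-dC sensitizer. Doses: single point. Timing: 3 d treatment, 15 min room-temperature fixation. Control set: ellipticine 6 µM.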
RAD52 DNA ctr = DNA binding artifact in RAD52 counter-screen. shares compounds with RAD52 anneal inh. Salmon sperm DNA/acridine orange FP displacement. AC50, µM. hit rate 8% among 1,000. AID 652128;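 active = fitted half-maximal concentration for signal loss at or below twice the highest dose tested, in every separate run, actives reach about 64 µM in these data; inconclusive = runs disagree, or flat partial signal loss, or poor fit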
Active calls of the source: *; i = inactive; ? = inconclusive; / = not tested or not shown. This is a sample that favours compounds with a hit; in the whole collection about 1.3% have one here.

SMILES | AF4-AF9 inh | RAD54 branch | CASP6 VEID inh | S100A4 MyoIIA | RAD52 anneal inh | XiGFP reactiv | RAD52 DNA ctr
CCOc1cc(CNCCCN2CCOCC2)cc(Br)c1OCc1ccccc1Cl | 19 | 6 | -7 | -5 | 50* | 0 | i
CCN(CC)CCCN(Cc1cc2cc3c(cc2[nH]c1=O)OCO3)C(=S)NCCCN(C)C | 0 | 15 | -64 | 1 | 90* | 0 | i
Cc1cc2c(OCC(O)CNC(C)(C)C)cccc2[nH]1 (stereo not given) | / | -5 | / | / | / | / | /
Cc1cc(N2CCN(C)CC2)nc2ccc(NC(=S)NCCC(C)C)cc12 | 18 | 28 | -15 | 1 | 61* | 0 | i
OC[C@H]1[C@@H](c2ccc(-c3ccccc3F)cc2)[C@@H]2CN(Cc3cccnc3)CCCCN12 | 6 | -3 | -2 | -11 | 9 | 0 | /
COc1ccccc1-c1ccc([C@@H]2[C@H](C#N)N[C@@H]2CO)cc1 | 2 | -4 | -1 | 4 | -23 | 0 | /
CC(=O)N1c2ccc(S(=O)(=O)N3CCCC(C(=O)NCc4ccccc4Cl)C3)cc2CC1C (stereo not given) | -1 | -3 | -1 | 0 | -22 | 0 | /
C[C@H]1CN([C@@H](C)CO)C(=O)c2cc(NC(=O)Cn3cnnn3)ccc2O[C@@H]1CN(C)S(=O)(=O)c1ccc(Cl)cc1 | -14 | / | 1 | -1 | 10 | 0 | /
CC(C)NC(=O)Nc1cccc2c1O[C@@H](CN(C)S(C)(=O)=O)[C@@H](C)CN(C)C2=O | / | / | / | / | / | 0 | /
CCNC(=O)[C@@H]1[C@@H](CO)[C@@H]2Cn3c(ccc(C4=CCCCC4)c3=O)[C@H]1N2CCC(F)(F)F | -3 | / | -3 | 18 | 2 | 1 | /
COc1ccc(S(=O)(=O)N(C)C[C@@H]2Oc3ncc(C#CCN(C)C)cc3C(=O)N([C@H](C)CO)C[C@@H]2C)cc1 | -3 | -2 | 0 | -3 | -5 | 0 | /
C[C@H]1CN([C@@H](C)CO)C(=O)c2ccccc2-c2ccccc2CO[C@@H]1CN(C)C(=O)Nc1ccc(F)cc1 | / | / | / | / | / | 0 | /
Cc1ccc(C(=O)N/C(=C\c2ccc(-c3cccc([N+](=O)[O-])c3)o2)C(=O)NCCCN(C)C)cc1 | 13 | 19 | -13 | 10 | 67* | 0 | i
O=[N+]([O-])c1ccc2c(c1)C(N1CCN(CCO)CC1)Cc1ccc(F)cc1S2 (stereo not given) | 16 | 10 | 2 | 7 | 3 | 0 | /
COc1cc2nc(Nc3cccc(F)c3)nc(N)c2cc1OC | 17 | 36 | -15 | 0 | 61* | 0 | i
CCC(C)[C@H](N)c1cn([C@@H](Cc2cc3ccccc3[nH]2)C(=O)N2CCNCC2)nn1 (stereo not given in full) | 30* | 12 | -95 | 5 | 96* | 0 | i
C/C=C/c1ccc([C@@H]2[C@@H](CN(C)C(=O)CC)N(C(=O)C3CC3)[C@H]2CO)cc1 | 0 | -2 | 1 | -8 | -10 | 0 | /
COc1ccc(N2CCc3c(C)nc4c(OC)cccc4c32)cc1 | 1 | / | 4 | 1 | 52* | 1 | i
COc1ccc(S(=O)(=O)Nc2cccc3c2O[C@@H](CN(C)C(=O)NC(C)C)[C@@H](C)CN([C@H](C)CO)C3=O)cc1 | -2 | 2 | -1 | -7 | -1 | 0 | /
COc1ccccc1NC(=O)c1ccccc1S(=O)(=O)c1ccccc1[N+](=O)[O-] | 4 | / | 0 | -4 | -8 | 0 | /
COc1ccc(N2C(=O)[C@H]3[C@@H](C2=O)C2c4ccccc4C=NN2[C@H]3C(=O)C(C)(C)C)cc1 (stereo not given in full) | 0 | -4 | 3 | 2 | -19 | 0 | /
CC(=O)OCCc1c2ccccc2c(CCCN(C)C)c2ccccc12 | -1 | / | -30 | 6 | 69* | 0 | i
Cc1ccc(F)cc1-c1cc2nc(NCCCN(C)C)n(C)c(=O)c2s1 | 2 | 33 | 0 | 8 | 56* | 0 | i
CCOC(=O)c1cnn(-c2ccccn2)c1N | / | 2 | / | / | / | / | /
CCN1CCN(CCNC(=O)c2ccc3nc(-c4cccc(C)c4)c(-c4cccc(C)c4)nc3c2)CC1 | 28* | 9 | -84 | -3 | 68* | 0 | i
SMILES | AF4-AF9 inh | RAD54 branch | CASP6 VEID inh | S100A4 MyoIIA | RAD52 anneal inh | XiGFP reactiv | RAD52 DNA ctr
O=C(c1ccc2c(c1)OCO2)N1CC2(C1)[C@H](c1ccccc1)[C@@H](CO)N2C(=O)C1CC1 | -1 | / | 0 | 4 | 7 | 0 | /
CCS(=O)(=O)c1ccc(N=Nc2ccc(O)c3ncccc23)c(OC)c1 | ? | / | / | -8 | -18 | 0 | /
COc1ccc(NC(=O)N(C)C[C@H]2Oc3ccc(NC(=O)Nc4ccccc4)cc3C(=O)N([C@H](C)CO)C[C@@H]2C)cc1 | 1 | 12 | 1 | -4 | 10 | 0 | /
CC(C)c1ccc(CNc2nc(NCC3CC3)nc3ccsc23)cc1 | 0 | -3 | -1 | 6 | 71* | 0 | i
COc1ccc(C)cc1NC(=O)c1cc(S(=O)(=O)N2CCC3(CC2)OCCO3)ccc1F | 3 | 5 | 3 | -5 | -18 | 0 | /
CNC(=O)C[C@@H]1CC[C@H]2[C@@H](COc3ccc(NC(=O)c4ccccc4OC)cc3C(=O)N2C)O1 | 0 | 0 | -2 | 3 | -7 | 0 | /
c1cncc(Nc2c3ccccc3nc3ccccc23)c1 | -13 | 78* | 1 | 6 | 59* | 0 | i
CC(=O)Nc1cc(-c2cccc(C(=O)NCCN(C)C)c2)cn2c(-c3cccc(C(F)(F)F)c3)cnc12 | 26* | 43 | -150 | -11 | 86* | 1 | i
COc1ccc(C2NCCc3c2[nH]c2ccccc32)cc1COc1ccc(F)cc1 (stereo not given) | ? | / | -24 | -5 | 85* | 1 | i
COc1ccc(C2NC(C(=O)O)Cc3c2[nH]c2ccccc32)cc1CN1CCN(c2ccc(F)cc2)CC1 (stereo not given) | 13 | -6 | 1 | 0 | -10 | 0 | /
CCCCCc1cc(=O)oc2c(C(CCN(CC)CC)c3ccc(N(C)C)cc3)c(OC)cc(OC)c12 (stereo not given) | 52* | 17 | -2 | 36 | 60* | 0 | i
CO[C@H]1CN(C)C(=O)c2ccc(NC(=O)C3CCC3)cc2OC[C@H](C)N(Cc2ccncc2)C[C@H]1C | -5 | -11 | 5 | 2 | -1 | 0 | /
CC(C)CC#Cc1ccc2c(c1)O[C@H](CN(C)Cc1ccc(C(=O)O)cc1)[C@@H](C)CN([C@H](C)CO)S2(=O)=O | 11 | 5 | / | -4 | -6 | / | /
CCSc1ccc(-c2cc(NC=O)c3ncc(-c4cccc(C(=O)NCCN(C)C)c4)n3c2)cc1 | 43* | 10 | -96 | -6 | 66* | 0 | i
Cc1ccc(-c2nc(C(=O)NCCCN3CCOCC3)cc3c2[nH]c2ccccc23)cc1 | 15 | 30 | -3 | -4 | 94* | / | i
CCN1CCN(c2cc(C)c3cc(NC(=S)NCc4cccs4)ccc3n2)CC1 | 30* | 37 | -11 | -3 | 50* | -1 | i

Compound activity (PubChem)
